Experimental findings from ChEMBL document CHEMBL4513216, “Probing the Open Global Health Chemical Diversity Library for Multistage-Active Starting Points for Next-Generation Antimalarials” (ACS Infect Dis, 2020) are described below.

This data set can be described thus: Toxicity liver stage against HepG2, at 10uM. In kind it is cell-based. The arrangement: test concentration 10 uM, cell line HepG2-A16-CD81EGFP. Conditions: human, HepG2-A16-CD81EGFP cells; read-out: INHIBITION
The method, boiled down:
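Uninfected HepG2-A16-CD81EGFP cells, 3 × 10^3 per well, 1536-well, plated on prespotted compound at 10 μM final, parasite-free screening media added to match infected plates; puromycin 10 μM positive, DMSO 0.5% negative; run in parallel with 48 h PbLuc assay at 37 °C, 5% CO2; viability by CellTiter-Glo luminescence, normalized to controls.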
With `CC(C)NC(=O)NC[C@H]1OC[C@@H](NCc2ccccc2F)[C@@H]1O`, the cytotoxicity at 10 µM is -1.31%.

`COc1cccc(CN2CC(O)CN(C(=O)C(C)(C)C)CC2=O)c1OC` (stereo unspecified): the cytotoxicity at 10 µM is -57.6%.

On to `O=C1NCCCc2c1oc1ccc(O)c(CN3CCOCC3)c21`, for which the cytotoxicity at 10 µM amounted to 13.3%.

For `O=C(Cn1ccc2cc(Br)ccc21)NC[C@@H]1CCCN2CCCC[C@H]12`, the cytotoxicity at 10 µM is 14.5%.

On to `CC1=Nc2c(c(=O)[nH]n2C(C)C)C(c2ccc3nccnc3c2)S1` (stereo unspecified), for which the cytotoxicity at 10 µM was found to be 7.29%.

Turning to `CCO[C@H]1CN(C(=O)c2ccc3c(c2)OCO3)[C@@H]2COC[C@H]12`, the cytotoxicity at 10 µM was -130%.

Regarding `CS(=O)(=O)N1CCc2c(nnn2CC2CC2)C1COCC1CC1` (stereo unspecified), the cytotoxicity at 10 µM was -3.15%.

For `Cc1ccc(N2CC3(CCN(c4nccs4)C3)C2)nn1`, the cytotoxicity at 10 µM is -5.85%.

As to `Cc1nnc(SCC(=O)NCc2ccc3c(c2)CCC(=O)N3)n1C`, the cytotoxicity at 10 µM is 9.73%.

`CS(=O)(=O)Nc1ccn(Cc2ccc(Cl)cc2)n1`: the cytotoxicity at 10 µM was determined as 6.44%.

Turning to `CNc1cncc(C2CCN(C(=O)c3coc(C)n3)CC2)n1`, the cytotoxicity at 10 µM stood at 0.109%.

On to `COc1ccc(Oc2nccnc2C2CCN(C(C)=O)CC2)cc1`, for which the cytotoxicity at 10 µM was -12.4%.

As to `COc1cnc(C2(O)CCN(C(=O)c3ccccn3)CC2)c(OC)n1`, the cytotoxicity at 10 µM was -8.99%.

On to `Cc1c[nH]nc1C1CCCCN1C(=O)CCn1nccc1C` (stereo unspecified), for which the cytotoxicity at 10 µM was -6.39%.

Regarding `COCCNC(=O)CN(C)C(C)c1nc(C)no1` (stereo unspecified), the cytotoxicity at 10 µM is 0.668%.

Regarding `N#Cc1cnc(NCc2cccc(C(=O)N3CCCC3)c2)c(Cl)c1`, the cytotoxicity at 10 µM is -0.657%.

For the compound `Cc1ccc(CNS(=O)(=O)CCCC#N)cc1F`, the cytotoxicity at 10 µM was -9.48%.

In the case of `Cc1ncc(C(=O)OCC2CCN(c3ccccc3)C2)s1` (stereo unspecified), the cytotoxicity at 10 µM was -16%.

In the case of `CCN(CC)C(=O)CCc1nc(-c2cnn3c(C)cc(C)nc23)no1`, the cytotoxicity at 10 µM was -11.5%.

As for `CCn1nc(C)cc1C(=O)N1CCC(Nc2ccc(C)nn2)CC1`, the cytotoxicity at 10 µM is -4.32%.

Regarding `CCC(NC(=O)NCC(=O)Nc1ccc(F)cc1)c1ccncc1` (stereo unspecified), the cytotoxicity at 10 µM is -10.9%.

As for `COc1c(C)cnc(CSc2nnc(NC3CC3)s2)c1C`, the cytotoxicity at 10 µM came out at 10.9%.

In the case of `Cc1ccn(-c2ccccc2NCc2scnc2C)n1`, the cytotoxicity at 10 µM amounted to 7.28%.

Regarding `N#Cc1ccc(C(=O)NS(=O)(=O)c2ccc(F)c(F)c2)cc1`, the cytotoxicity at 10 µM is -4.11%.

Turning to `Cc1ncc2c(n1)CN(C(C(N)=O)c1ccc(F)cc1)CC2` (stereo unspecified), the cytotoxicity at 10 µM is -1.01%.

In the case of `CC(=O)N(Cc1c(F)cccc1F)C1CCCC1`, the cytotoxicity at 10 µM is -3.63%.

As for `Cc1cccc(C2(O)CCN(C(=O)c3ccccn3)CC2)c1C`, the cytotoxicity at 10 µM was -0.823%.

Regarding `CS(=O)(=O)Cc1ccc(Cl)c(NCc2noc(C3CC3)n2)c1`, the cytotoxicity at 10 µM worked out at 6.95%.

Consider `NC(=O)c1cccc(CCNC(=O)N2CCCC2)c1`, for which the cytotoxicity at 10 µM was -3.88%.

On to `Cc1cnc(CNS(=O)(=O)CCC2CCCO2)o1` (stereo unspecified), for which the cytotoxicity at 10 µM was 9.84%.

`Cc1ccc(NC(=O)NCC(c2cnn(C)c2)N(C)C)c(C)c1` (stereo unspecified): the cytotoxicity at 10 µM is -0.538%.

On to `CN(Cc1ccc([S+](C)[O-])cc1)c1cncc(Br)c1` (stereo unspecified), for which the cytotoxicity at 10 µM is 11.7%.

Take `CN1CCN(C(=O)c2ccc3c(c2)[nH]c(=O)n3C2CCCC2)CC1`: the cytotoxicity at 10 µM is -42.2%.

For `CCCN(CC(=O)OC)S(=O)(=O)c1cnc2c(c1)c(C)nn2C`, the cytotoxicity at 10 µM was -2.61%.

With `CC(=O)NCc1ccc(-n2ccnc2C)nc1`, the cytotoxicity at 10 µM is -6.49%.

Turning to `CC(C)NC(=O)c1nnn(-c2cccc(C(F)(F)F)c2)c1C1CC1`, the cytotoxicity at 10 µM was -19%.

Regarding `CS(=O)(=O)N1CCC(c2nc3ccc(-c4cccc(F)c4)cn3n2)CC1`, the cytotoxicity at 10 µM was 22.6%.

Turning to `COCCC1COC2(CCN(C(=O)c3ccsc3)CC2)C1` (stereo unspecified), the cytotoxicity at 10 µM is -71.2%.

On to `CN1C(=O)CC(c2cnn(C)c2)C12CCN(C(=O)c1ccnnc1)CC2` (stereo unspecified), for which the cytotoxicity at 10 µM was -74.4%.

Consider `CCN1CCCn2c(nc(CNC(=O)c3ccsc3)cc2=O)C1`, for which the cytotoxicity at 10 µM worked out at 1.16%.

`COCCNc1cc(-c2cccc(C(=O)O)c2C)c2cc[nH]c2n1`: the cytotoxicity at 10 µM was -3.85%.

Consider `CNC(=O)C1CCN(c2ncnc3c2CCN(C(=O)C2CC2)C3)C1` (stereo unspecified), for which the cytotoxicity at 10 µM stood at 1.67%.

In the case of `CCN(Cc1nc(COC)no1)C(=O)CCNC(=O)c1ccccc1F`, the cytotoxicity at 10 µM was -4.17%.

In the case of `CCC(NC(=O)C1CCN(C(C)C)CC1)c1cn2cccnc2n1` (stereo unspecified), the cytotoxicity at 10 µM is -6.21%.

Regarding `CCc1nccn1CC(=O)N1CCN(C2CCc3ccccc3C2)CC1` (stereo unspecified), the cytotoxicity at 10 µM was -119%.

Turning to `COc1cc(CNc2nc3c(c(=O)[nH]2)CCNC3)cc(OC)c1OC`, the cytotoxicity at 10 µM turned out to be 4.72%.

For the compound `COCCCN1CC2(CCN(C(=O)c3ncc(F)cc3F)CC2)CC1=O`, the cytotoxicity at 10 µM is -3.94%.

As for `CNc1cc(C(=O)N2CCC3(CC2)Nc2ccccc2NC3=O)ccn1`, the cytotoxicity at 10 µM amounted to 3.46%.

Consider `CCOc1ccc2nc(CN3CCC(CN)C3)ccc2c1` (stereo unspecified), for which the cytotoxicity at 10 µM was -7.41%.

As for `COc1nc2ccn(CCc3cc(O)nc(C)n3)c(=O)c2cc1C#N`, the cytotoxicity at 10 µM is 10.9%.

Regarding `CCC(C(=O)NCc1csc(N2CCOCC2)n1)n1cccn1` (stereo unspecified), the cytotoxicity at 10 µM was -2.88%.

As for `N[C@H]1CN(S(=O)(=O)c2ccccc2)C[C@@H]1C1CC1`, the cytotoxicity at 10 µM is -14.3%.

As for `C[C@@H]1CN(C2CCCCC2)CC[C@@]1(O)C1CCOCC1`, the cytotoxicity at 10 µM was -7.58%.

In the case of `Cn1ccnc1CN1CCC(CNS(=O)(=O)c2cccnc2)C1` (stereo unspecified), the cytotoxicity at 10 µM is 6.03%.

Regarding `Cc1cccc(-n2ncc3c2CCCC3NCC(C)(C)CO)c1C` (stereo unspecified), the cytotoxicity at 10 µM was -1.19%.

On to `COc1cc(-c2cnnc(NCCCOC(C)C)n2)cc(OC)c1OC`, for which the cytotoxicity at 10 µM turned out to be 3.51%.

On to `COCCn1ccnc1C1CCCN(c2ncnc3c2CCC3)C1` (stereo unspecified), for which the cytotoxicity at 10 µM was 1.66%.

Regarding `CC(=O)Nn1ccc2c(nnc3c(-c4ccc(F)cc4)cnn32)c1=O`, the cytotoxicity at 10 µM stood at 1.36%.

Turning to `CC(=O)Nn1ccc2c(nnc3c(-c4ccccc4)cnn32)c1=O`, the cytotoxicity at 10 µM worked out at 3.06%.

Consider `CCN(Cc1cc(Cl)ccc1OC)Cc1cc(C)nn1C`, for which the cytotoxicity at 10 µM is 6.62%.

For `COCCC1(C(=O)O)CCCN(Cc2cc3c(cc2Cl)OCO3)C1` (stereo unspecified), the cytotoxicity at 10 µM was -5.41%.

For the compound `Cc1ccccc1CSc1nc(N)cc(N2C[C@H](O)[C@@H](N(C)C)C2)n1`, the cytotoxicity at 10 µM was found to be 17.3%.

As for `N#CCCn1nc(C(F)(F)F)c2c1CCC2`, the cytotoxicity at 10 µM was -12%.

Turning to `Cc1cc2c(=O)n3c(nc2s1)CCN(Cc1ccncc1)CC3`, the cytotoxicity at 10 µM was determined as 10.9%.

Consider `Cc1cccc(C)c1OC1CCN(Cc2ccn(C)c(=O)c2)CC1`, for which the cytotoxicity at 10 µM was -2.95%.

As to `CSC(C)C(=O)N(C)CCCc1cc(-c2ccccc2)no1` (stereo unspecified), the cytotoxicity at 10 µM was 2.63%.

Turning to `CN(C)c1ncccc1CNC(=O)N1CCCC1CN1CCCC1` (stereo unspecified), the cytotoxicity at 10 µM was -12.4%.

For `CCc1nc(C2CCCN2C(=O)c2cc[nH]n2)no1` (stereo unspecified), the cytotoxicity at 10 µM was -15.6%.

With `Cc1cnn(CC(C)NCc2ccc(OCC(N)=O)cc2)c1` (stereo unspecified), the cytotoxicity at 10 µM was -11.7%.

Turning to `Cc1ccccc1NC(=O)N1CCN(Cc2noc(C3CC3)n2)CC1`, the cytotoxicity at 10 µM was -17%.

With `CC(NC(=O)NCCCN(C)S(C)(=O)=O)c1ccc(F)cc1` (stereo unspecified), the cytotoxicity at 10 µM was -21.9%.

As for `Fc1ccc(-c2nc(CN3CCOC(Cn4cccn4)C3)co2)cc1` (stereo unspecified), the cytotoxicity at 10 µM was -3.78%.

As for `CN(Cc1cnn(-c2ccccc2)n1)CC1CCCN1c1cccnn1` (stereo unspecified), the cytotoxicity at 10 µM is -6.56%.

For the compound `CC(=O)Nc1nc(C(=O)N2CCCC(n3nc(C)cc3C)C2)cs1` (stereo unspecified), the cytotoxicity at 10 µM was determined as 0.74%.

Consider `Cc1nccn1C1CCCN(C(=O)c2ccc3c(c2)COC3)C1` (stereo unspecified), for which the cytotoxicity at 10 µM is -10.8%.

Regarding `COc1ccc(S(=O)(=O)NCc2cccnc2N(C)C)cc1F`, the cytotoxicity at 10 µM stood at 5.8%.

Regarding `CC(C)(C)c1nnc(CN2CCN(CC(O)c3ccccc3)CC2)o1` (stereo unspecified), the cytotoxicity at 10 µM was -12.8%.

Regarding `CS(=O)(=O)NCC1CCCN(C(=O)c2cc3ccccc3o2)C1` (stereo unspecified), the cytotoxicity at 10 µM is -1.82%.

For the compound `Cn1ccc(CN2CCC(COC3CCCC3)CC2)cc1=O`, the cytotoxicity at 10 µM is -1.68%.

Regarding `CN(Cc1ccco1)C[C@H]1OC[C@@H]2CN(c3ncc(F)cn3)CC[C@@H]21`, the cytotoxicity at 10 µM came out at 21.9%.

For `CC1CCN(C(=O)CN2CC(c3nc(C4CC4)no3)C2)CC1`, the cytotoxicity at 10 µM was -6.6%.

As to `CC(C)c1nn(C)c(Cl)c1CNCc1cccnc1N(C)C`, the cytotoxicity at 10 µM is 10.7%.

As for `CC(C)N1[C@H](Cn2cncn2)C[C@@H]2CN(Cc3cccs3)CC[C@@H]21`, the cytotoxicity at 10 µM was -109%.

For the compound `CN(C)C1CC2(CCN(C(=O)C3(C#N)CC3)CC2)c2ccccc21` (stereo unspecified), the cytotoxicity at 10 µM is -113%.

With `c1cnc(-c2noc(C3CN(Cc4ccc5c(c4)CCO5)C3)n2)cn1`, the cytotoxicity at 10 µM turned out to be 1.35%.

Turning to `c1cnc(N2C[C@H]3CCN(Cc4ccncc4)C[C@H]3C2)nc1`, the cytotoxicity at 10 µM was -103%.

Turning to `CC1c2ncc(Cn3cccn3)n2CCN1Cc1ccccn1` (stereo unspecified), the cytotoxicity at 10 µM was -106%.

For the compound `Cn1cc(C[C@H]2[C@H](O)CCN2Cc2ccc(F)cc2)cn1`, the cytotoxicity at 10 µM is -75.9%.

`O=C([C@H]1CCCN1)N1CC2(CCNCC2)c2cc(Cl)ccc21`: the cytotoxicity at 10 µM came to 0.286%.

Consider `CN(C)[C@@H]1CCN(C(=O)c2cccn2C)[C@H]1Cc1cnn(C)c1`, for which the cytotoxicity at 10 µM was -74.6%.

Regarding `Fc1cccc(CN2CCOCC3(CCN(C4CCOCC4)C3)C2)c1` (stereo unspecified), the cytotoxicity at 10 µM is -0.503%.

In the case of `Cc1noc(C)c1C(=O)N1Cc2ncn(C)c2C(COCC2CC2)C1` (stereo unspecified), the cytotoxicity at 10 µM was -111%.

Regarding `CN(C)C1COC2(CCN(S(=O)(=O)c3ccc(F)cc3)CC2)C1` (stereo unspecified), the cytotoxicity at 10 µM was -129%.

For `COc1ccccc1-c1ccc(C(=O)N2C[C@@H]3CC[C@H]2CN(C)C3)cc1`, the cytotoxicity at 10 µM is -18.2%.

Regarding `Cc1cccc(CN2C[C@@H]3CC[C@H]2CN(Cc2[nH]cnc2C)C3)n1`, the cytotoxicity at 10 µM was -3.43%.

Consider `Cc1cnc(CN(C)C(=O)C23CNCC2CNC3)[nH]1` (stereo unspecified), for which the cytotoxicity at 10 µM was -6.46%.
